Test results from ChEMBL document CHEMBL3102812 (J Med Chem, 2013).
pIC50: −log10 of the molar value. Converted amounts (≈) assume the structure as drawn. The source made the active and inactive calls. No cut-off for these calls is given here.

Experiments:
[1] = test system: Mus musculus; test: Toxicity in Swiss mouse at 20 mg/kg, po; details: in vivo
[2] = test system: Trypanosoma cruzi; test: Antitrypanosomal activity against Trypanosoma cruzi Tulahuen 6 infected in Swiss mouse assessed as reduction in blood parasitemia at 20 mg/kg, po qd administered on day 8 post-infection for 10 days by microscopic analysis; type: functional, organism-based; design: dose 20 mg/kg
In short: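 Infected Swiss mice dosed orally at 20 mg/kg once daily for up to 10 days starting day 8 pi; blood parasitemia followed by microscopy throughout dosing, scored as cleared or not during the dosing period.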

[3] = test system: Trypanosoma cruzi; test: Antitrypanosomal activity against Trypanosoma cruzi Tulahuen 6 amastigotes infected in rat L6 cells after 96 hrs by colorimetric method; type: functional, organism-based; details: Tulahuen 6, L6, 96 h
[4] = Partition coefficient, log D of the compound at pH 7.4 by chromatographic method; details: octanol/water
[5] = molecular target: Cytochrome P450 3A4 (Homo sapiens, UniProt P08684); test: Inhibition of CYP3A4 in human liver microsomes assessed as 6beta-hydroxylation of testosterone
Cytochrome P450 3A4, sequence (P08684 whole entry): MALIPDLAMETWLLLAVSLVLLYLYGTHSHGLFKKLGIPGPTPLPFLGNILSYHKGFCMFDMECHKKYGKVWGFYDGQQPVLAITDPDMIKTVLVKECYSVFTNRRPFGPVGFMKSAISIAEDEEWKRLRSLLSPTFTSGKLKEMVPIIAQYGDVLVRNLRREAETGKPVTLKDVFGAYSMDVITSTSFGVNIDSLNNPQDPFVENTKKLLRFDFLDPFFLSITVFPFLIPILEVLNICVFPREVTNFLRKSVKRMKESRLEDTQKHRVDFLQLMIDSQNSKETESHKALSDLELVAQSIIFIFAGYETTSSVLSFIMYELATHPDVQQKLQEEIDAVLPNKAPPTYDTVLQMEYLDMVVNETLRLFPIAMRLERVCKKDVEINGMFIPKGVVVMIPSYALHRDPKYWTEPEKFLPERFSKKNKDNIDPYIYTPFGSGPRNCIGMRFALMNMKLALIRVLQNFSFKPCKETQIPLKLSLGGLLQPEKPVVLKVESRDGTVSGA

[6] = Kinetic aqueous solubility of the compound in phosphate buffer at pH 2 by nephelometric analysis; details: for solubility kinetic: phosphate buffer
[7] = Kinetic aqueous solubility of the compound in phosphate buffer at pH 6.5 by nephelometric analysis
[8] = test system: Trypanosoma cruzi; test: Antitrypanosomal activity against Trypanosoma cruzi Tulahuen 6 infected in Swiss mouse assessed as mouse survival at 20 mg/kg, po qd administered on day 8 post-infection measured on same day by microscopic analysis; type: functional, organism-based; design: dose 20 mg/kg
[9] = test system: Trypanosoma cruzi; test: Antitrypanosomal activity against Trypanosoma cruzi Tulahuen 6 infected in Swiss mouse at 20 mg/kg, po qd administered on day 8 post-infection for 20 days followed by 10 days non-treatment period followed by three cycles of immunosuppression measured on day 58 post-infection by PCR analysis; type: functional, organism-based; design: dose 20 mg/kg
[10] = test system: Trypanosoma cruzi; test: Antitrypanosomal activity against Trypanosoma cruzi Tulahuen 6 infected in Swiss mouse assessed as mouse survival at 10 mg/kg, po qd administered on day 8 post-infection for 20 days measured on day 28 post-infection by microscopic analysis; type: functional, organism-based; design: dose 10 mg/kg
In short: (§1)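 Outbred female Swiss mice (~8 weeks) infected with mouse-passaged Tulahuen TcVI trypomastigotes; oral dosing once daily for 20 days from day 8 post-infection, suspension in 0.5% HPMC, 0.4% Tween 80, 0.5% benzyl alcohol, 5% DMSO in water; blood parasitemia by microscopy (LOD 20 000 parasites/mL); mice with recurring parasitemia euthanized; survival counted per starting group; 10-day untreated period days 28–37.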

[11] = test system: Trypanosoma cruzi; test: Antitrypanosomal activity against Trypanosoma cruzi Tulahuen 6 infected in Swiss mouse assessed as mouse survival at 20 mg/kg, po qd administered on day 8 post-infection for 20 days followed by 10 days non-treatment measured on day 37 post-infection by microscopic analysis; type: functional, organism-based; design: dose 20 mg/kg; in short: as §1
[12] = Volume of distribution at steady state in Swiss mouse at 2 mg/kg, iv and 20 mg/kg, po by LC/MS analysis; type: ADME, organism-based; details: in vivo, read-out: Vdss
[13] = Plasma clearance in Swiss mouse at 2 mg/kg, iv and 20 mg/kg, po by LC/MS analysis; type: ADME, organism-based
[14] = Half life in Swiss mouse at 20 mg/kg, po by LC/MS analysis; type: ADME, organism-based; design: dose 20 mg/kg, route oral; details: in vivo
[15] = test system: Mus musculus; test: Oral bioavailability in Swiss mouse at 20 mg/kg by LC/MS analysis; type: ADME, organism-based; details: in vivo
[16] = Half life in Swiss mouse at 2 mg/kg, iv by LC/MS analysis; type: ADME, organism-based; design: dose 2 mg/kg, route intravenous; details: in vivo
[17] = test system: Mus musculus; test: Toxicity in Swiss mouse assessed as weight loss at 25 mg/kg, po bid for 2.5 days; type: organism-based; design: dose 25 mg/kg, route oral; details: in vivo, 60 h
In short: (§2)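 Acute toxicity by stepwise cumulative oral dosing in two mice per compound: 25 and/or 50 mg/kg twice daily for 2.5 days to […]; animals observed for 1 week after the last dose for adverse effects and weight loss.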

[18] = test system: Mus musculus; test: Toxicity in Swiss mouse assessed as weight loss at 50 mg/kg, po bid for 2.5 days; type: organism-based; design: dose 50 mg/kg, route oral; details: in vivo, 60 h; in short: as §2
[19] = test system: Trypanosoma cruzi; test: Antitrypanosomal activity against Trypanosoma cruzi Tulahuen 6 infected in Swiss mouse assessed as mouse survival at 20 mg/kg, po qd administered on day 8 post-infection for 20 days measured on day 28 post-infection by microscopic analysis; type: functional, organism-based; design: dose 20 mg/kg

SMILES	Activity [1]	Activity [2]	pIC50 [3]	chromatographic logD [4]	pIC50 [5]	solubility kinetic [6] [µg/mL]	solubility kinetic [7] [µg/mL]	also measured
N#Cc1cccc(N2CCC(NC(c3cccnc3)c3ccc(Cl)cc3F)CC2)c1 (stereo unspecified)	Non-toxic	inactive	7.89	–	–	–	–	–
Cc1ncsc1C(=O)N1CCC(NC(c2ccc(C(F)(F)F)cc2)c2cccnc2)CC1 (stereo unspecified)	Non-toxic	inactive	7.24	–	–	–	–	–
Fc1cc(Cl)ccc1C(NC1CCN(c2ccc(C(F)(F)F)cc2)CC1)c1cccnc1 (stereo unspecified)	Non-toxic	Active	7.96	–	–	–	–	–
FC(F)(F)c1ccc(N2CCC(N(c3ccc(C(F)(F)F)cc3)c3cccnc3)CC2)cc1	–	–	7.77	–	–	–	–	–
N#Cc1ccc(C(c2cccnc2)N2CCC(NC(=O)c3c(F)cccc3F)CC2)cc1 (stereo unspecified)	Non-toxic	inactive	7.72	–	–	–	–	–
N#Cc1ccccc1N1CCC(N(c2ccc(C(F)(F)F)cc2)c2cccnc2)CC1	–	–	–	4.9	5.28	> 100	< 1.6	–
FC(F)(F)c1ccc(N(c2cncnc2)C2CCN(c3ccc(C(F)(F)F)cn3)CC2)cc1	Non-toxic	–	8.30	4.9	5.20	12.5 (≈ 26.7 µM)	< 1.6	–
N#Cc1ccc(C(C(=O)N2CCN(c3ccc(C(F)(F)F)cn3)CC2)c2cccnc2)cc1 (stereo unspecified)	Non-toxic	–	7.92	3.5	< 4.70	50 (≈ 111 µM)	6.3 (≈ 14 µM)	–
O=C(C(c1ccc(Cl)cc1)c1cccnc1)N1CCN(c2ccc(C(F)(F)F)cn2)CC1 (stereo unspecified)	Non-toxic	–	7.92	4.2	5.15	–	3.1 (≈ 6.73 µM)	Kinetic solubility ([6]; buffer): 25 µg/mL
N#Cc1ccc(C(C(=O)N2CCN(c3ccc(C(F)(F)F)cc3)CC2)c2cccnc2)cc1 (stereo unspecified)	Non-toxic	–	7.92	3.8	< 4.70	> 100	3.1 (≈ 6.88 µM)	–
Cc1ccccc1CN1CCC(N(c2ccc(C(F)(F)F)cc2)c2cccnc2)CC1	–	–	–	> 5.3	–	> 100	3.1 (≈ 7.29 µM)	–
CC(C)(C)CC(=O)N1CCC(N(c2ccc(Cl)cc2)c2cccnc2)CC1	–	–	–	4.2	–	> 100	6.3 (≈ 16.3 µM)	–
N#Cc1ccc(N(c2cccnc2)C2CCN(c3ccc(C(F)(F)F)cc3)CC2)cc1	Non-toxic	–	8.52	4.7	–	25 (≈ 59.2 µM)	< 1.6	–
O=C([C@H](c1ccc(Cl)cc1)c1cccnc1)N1CCN(c2ccc(C(F)(F)F)cc2)CC1	–	–	–	4.5	4.77	> 100	1.6 (≈ 3.48 µM)	–
N#Cc1ccc(C(c2cccnc2)N2CCC(NC(=O)c3ccccc3)CC2)cc1 (stereo unspecified)	Non-toxic	inactive	7.62	–	–	–	–	–
CC[C@@H]([C@H](C)O)n1ncn(-c2ccc(N3CCN(c4ccc(OC[C@@H]5CO[C@@](Cn6cncn6)(c6ccc(F)cc6F)C5)cc4)CC3)cc2)c1=O [POSACONAZOLE]	Non-toxic	Active	9.00	–	–	–	–	Activity [8]: Active; Activity [9]: Active; Activity [10]: Active; Activity [11]: Active
N#Cc1ccc(C(C(=O)N2CCN(c3ccc(C(F)(F)F)nc3)CC2)c2cccnc2)cc1 (stereo unspecified)	–	–	–	3	< 4.70	> 100	25 (≈ 55.4 µM)	–
FC(F)(F)c1ccc(N(c2cccnc2)C2CCN(c3ccc(C(F)(F)F)cn3)CC2)cc1	Non-toxic	Active	7.77	> 5.3	–	> 100	< 1.6	Vd [12]: 4.4 L/kg; clearance [13]: 8.1 mL/min/kg; half-life [14]: 12.5 h; Activity [8]: Active; Activity [9]: Active; F [15]: 95%; half-life [16]: 8.6 h; Activity [17]: Non-toxic; Activity [18]: Non-toxic
O=C(C(c1ccc(Cl)cc1)c1cccnc1)N1CCN(c2ccc(C(F)(F)F)nc2)CC1 (stereo unspecified)	Non-toxic	–	8.10	3.7	< 4.70	50 (≈ 108 µM)	6.3 (≈ 13.7 µM)	–
N#Cc1ccc(C(O)(c2ccc(C(F)(F)F)cc2)c2cccnc2)cc1 (stereo unspecified)	Non-toxic	Active	–	–	–	–	–	–
Cc1cc(C(=O)NC2CCN(C(c3ccc(C#N)cc3)c3cccnc3)CC2)n(C)n1 (stereo unspecified)	Non-toxic	inactive	7.33	–	–	–	–	–
CS(=O)(=O)c1ccc(N2CCN(C(=O)C(c3ccc(Cl)cc3)c3cccnc3)CC2)cc1 (stereo unspecified)	Non-toxic	–	8.70	3	5.40	> 100	6.3 (≈ 13.4 µM)	–
CS(=O)(=O)c1ccc(N2CCN(C(=O)C(c3ccc(C#N)cc3)c3cccnc3)CC2)cc1 (stereo unspecified)	Non-toxic	–	7.62	2.4	< 4.70	25 (≈ 54.3 µM)	3.1 (≈ 6.73 µM)	–
O=C(C(c1ccc(Cl)cc1)c1cccnc1)N1CCN(c2ccc(C(F)(F)F)cc2)CC1 (racemic)	Non-toxic	Active	–	4.5	4.80	> 100	1.6 (≈ 3.48 µM)	Activity [8]: Active; Activity [9]: inactive; Activity [19]: Active; Activity [17]: Non-toxic; Activity [11]: Active; Activity [18]: Non-toxic
N#Cc1ccc(C(O)(c2ccc(C(F)(F)F)cc2)c2cccnc2)c(F)c1 (stereo unspecified)	Non-toxic	Active	–	–	–	–	–	–
CS(=O)(=O)c1ccc(N2CCC(N(c3ccc(C#N)cc3)c3cccnc3)CC2)cc1	Non-toxic	–	8.70	3	4.92	25 (≈ 57.8 µM)	< 1.6	–
FC(F)(F)c1ccc(N(c2cccnc2)C2CCN(c3ccc(Cl)cc3)CC2)cc1	–	–	–	> 5.3	–	> 100	< 1.6	–
